Screening data as filed in PubChem.
EBI2 antag – antagonists of human EBI2 receptor; P32249; EBI2 beta-arrestin recruitment, luminescence, 7a,25-OHC stimulated; inhibition, % at 5 µM; hit rate 0.81% among 360,000; AID 651636; in the data active means inhibition above about 38%;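 further: enzyme fragment complementation signal reports receptor beta-arrestin coupling in cells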
Target sequence (P32249 whole entry, looked up, the tested form may be a part): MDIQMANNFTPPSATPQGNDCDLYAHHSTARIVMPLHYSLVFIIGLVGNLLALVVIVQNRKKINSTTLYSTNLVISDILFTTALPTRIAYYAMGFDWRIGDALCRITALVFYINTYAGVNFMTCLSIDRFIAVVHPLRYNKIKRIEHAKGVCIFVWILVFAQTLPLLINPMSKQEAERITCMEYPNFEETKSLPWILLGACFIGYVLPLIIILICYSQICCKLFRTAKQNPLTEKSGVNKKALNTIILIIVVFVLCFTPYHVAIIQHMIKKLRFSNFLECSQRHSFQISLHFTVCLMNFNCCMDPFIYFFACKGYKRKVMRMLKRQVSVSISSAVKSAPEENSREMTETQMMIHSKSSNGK
GRIN3A LBD mod – NR3A (human) ligand-binding domain modulation; NR3A LBD differential scanning fluorimetry, Tm shift; 0% = protein alone, 100% = glycine-bound protein; Tm shift relative to glycine control, % at 25 µM; hit rate 2.5% among 340,000;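 active means melting temperature shift of at least 10% of the positive control shift, at one fixed dose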
SENP1 inh – SENP1 (human) catalytic domain inhibition. AID 624204. recombinant SENP1 catalytic domain, CyPet-SUMO1-YPet FRET cleavage. inhibition, % at 10 µM. hit rate 0.21% among 360,000;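 active means inhibition at least 30% at 10 µM, raw YFP signal under a set limit, fluorescence ratio 0.5 to 1.5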
Target sequence (Q9P0U3 419-644 limits assumed): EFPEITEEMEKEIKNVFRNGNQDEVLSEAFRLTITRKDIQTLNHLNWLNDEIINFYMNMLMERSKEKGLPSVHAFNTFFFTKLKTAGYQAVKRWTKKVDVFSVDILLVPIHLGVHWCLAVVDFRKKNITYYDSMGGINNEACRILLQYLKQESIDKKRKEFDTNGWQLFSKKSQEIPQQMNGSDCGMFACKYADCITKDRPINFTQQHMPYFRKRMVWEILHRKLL
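Assay system: hSENP1 catalytic domain, recombinant. Amount: SENP1 enzyme, 20 pM final. Schedule: 50 min reaction, RT, dark. Technique: FRET, CFP and YFP emission. Control set: no-enzyme wells low, DMSO-plus-enzyme wells high control.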
MPTP block – inhibitors of mitochondrial permeability transition pore | isolated mouse mitochondria, Ca2+ swelling absorbance, 30 min | inhibition, % at 10 µM | hit rate 1.4% among 360,000 | AID 602449;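 active means inhibition of 50% or more, scaled per plate between neutral and stimulator controls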
Of the large screens only hits and unclear results are named; the others gave an inactive call. This is a sample that favours compounds with a hit; in the whole collection about 4.4% have one here.

O=c1[nH]c(=O)n(CC2CCCO2)c(O)c1/C=C1\C=Nc2ccccc21 (stereo not drawn)	none
C=CCn1c(O)c(C(C)=Nc2cccc(C(F)(F)F)c2)c(=O)[nH]c1=O	GRIN3A LBD mod 12
Cc1ccc(NP(=O)(Oc2ccccc2F)Oc2ccccc2F)cc1	none
C/C(=N\N(C)c1ccccc1)c1c(O)[nH]c(=O)[nH]c1=O	none
O=C(N/N=C/c1c(O)n(C2CCCCC2)c(=S)[nH]c1=O)c1ccccc1O	GRIN3A LBD mod 22
C=C(C)CSc1nnc([C@@H](N)Cc2ccccc2)o1	none
COC(=O)C[C@]1(C(=O)OC)CN(C#N)N(c2ccc(Cl)cc2)C12c1ccccc1-c1ccccc12	none
COc1ccc(CN2Cc3cnnn3-c3ccccc3C2C#N)cc1 (stereo not drawn)	none
NP(=O)(OCCCc1ccccc1)Oc1ccc(Cl)cc1 (stereo not drawn)	none
Cc1cccc(N2C(=O)/C(=C/c3ccc(N4CCN(C)CC4)o3)C(=O)NC2=S)c1C	SENP1 inh 34
N#CC1c2ccccc2-n2nncc2CN1Cc1cc(Cl)cc(Cl)c1 (stereo not drawn)	EBI2 antag 43
O=c1[nH]c(=S)[nH]c(O)c1N=Nc1ccc2c(c1)OCO2	none
COC1C(OC(=O)c2ccc(C)[nH]2)C(O)C(Oc2ccc3c(O)c(NC(=O)c4ccc(O)c(CC=C(C)C)c4)c(=O)oc3c2Cl)OC1(C)C (stereo not drawn)	GRIN3A LBD mod 20
O=c1[nH]c(=S)[nH]c(O)c1N=Nc1ccc2c(c1)OCCO2	SENP1 inh 36
CCOC(=O)[C@]12Cc3cc(Cl)ccc3[C@H]1N(C)C(=O)c1ccccc12	none (no result: GRIN3A LBD mod)
Cc1ccc(OP(=O)(NCc2ccccc2)Oc2ccc(C)cc2)cc1	GRIN3A LBD mod 13
O=c1[nH]c(=S)n(-c2ccccc2F)c(O)c1C=Nc1ccc(N2CCOCC2)cc1	SENP1 inh 67
Cc1cc(C)cc(N2C(=O)NC(=O)/C(=C\C=C\c3ccco3)C2=O)c1	GRIN3A LBD mod 12
Cc1c(N=Nc2c(O)n(Cc3ccccc3)c(=O)[nH]c2=O)c(=O)n(-c2ccccc2)n1C	GRIN3A LBD mod 15
Cn1ncnc2c(=O)n(C)c(=O)nc1-2	SENP1 inh 38
Cc1ccc(N2C(=O)NC(=O)/C(=C/C=C/c3ccco3)C2=O)cc1	EBI2 antag 45
CN1CCC(=O)N(CCN=[N+]=[N-])CC1	none
COC(=O)C1=C(N)Oc2c(c(=O)oc3ccccc23)[C@]12C(=O)N(C)c1ccccc12	GRIN3A LBD mod 17
O=c1[nH]c(O)c(N=Nc2ccc3c(c2)OCCO3)c(=O)[nH]1	SENP1 inh 39
CCOC(=O)[C@]12Cc3cc(Cl)ccc3[C@H]1N(C1CCCCC1)C(=O)c1ccccc12	EBI2 antag 76 (no result: GRIN3A LBD mod)
CN1C2CCC1CC(=NO)C2	none
CC12CCC(O)CC1CCC1C2CCC2(C)C(C(=O)CO)CCC12 (stereo not drawn)	none (no result: GRIN3A LBD mod)
COC(=O)C1=C(c2ccc(-c3ccccc3)c(F)c2)C[C@@H]2CC[C@H]1N2C(=O)NCc1ccco1	none
O=C(Nc1cccc(C(F)(F)F)c1)c1cccn(Cc2ccc3c(c2)OC(F)(F)O3)c1=O	GRIN3A LBD mod 25
CC(C)CC(N(C)C)C1(c2ccc(Cl)cc2)CCC1 (stereo not drawn)	none
O=C(N/N=C/c1c(O)n(C2CCCCC2)c(=S)[nH]c1=O)c1ccccc1	none
C=C1C(O)[C@@H]2O[C@]3(CC[C@H](/C=C/C(C)[C@@H]4CC(C)=CC5(O[C@H](C[C@@](C)(O)C(=O)O)CCC5O)O4)O3)CC[C@H]2O[C@@H]1C(O)CC(C)[C@H]1OC2(CCCCO2)CCC1C (stereo partly drawn)	GRIN3A LBD mod 13 (no result: EBI2 antag, SENP1 inh, MPTP block)
Cc1cccc(NP(=O)(Oc2ccccc2F)Oc2ccccc2F)c1C	GRIN3A LBD mod 24
CCN1CCN(Cc2ccccc2C)CC1	GRIN3A LBD mod 40
COC(=O)C1=C(c2ccccc2)C[C@@H]2CC[C@H]1N2C(=O)N1CCC(O)CC1	none
CC(C)Oc1cccnc1N(C)C1CCN(Cc2ccccc2)CC1	none
OC1CCCCC1N1CCC(c2ccccc2)CC1 (stereo not drawn)	none
COC(=O)C1=C(c2ccc(OC)c(OC)c2)C[C@@H]2CC[C@H]1N2C(=O)N1CCCC1	none
CCc1ccc(N2C(=O)NC(=O)/C(=C\C=C\c3ccco3)C2=O)cc1	none
CCOc1ccc(NC(=O)c2ccc(NC(=O)COC(=O)Cc3ccccc3)cc2)cc1	GRIN3A LBD mod 17
CCCNC(=O)N1[C@H]2CC[C@@H]1C(C(=O)OC)=C(c1ccc(Cl)c(C(F)(F)F)c1)C2	GRIN3A LBD mod 24
CCC(CC)N1CCN(C(=O)Cc2ccccc2)CC1	none
CC1C(c2ccccc2)OCCN1C (stereo not drawn)	GRIN3A LBD mod 11
Cc1c2ccncc2c(C)c2c1[nH]c1ccccc12	none
Cc1ccsc1CNCCc1ccccc1F	none
CC(C)CC1(CCc2ccccc2)C(=O)NC(=O)NC1=O	none
Nc1ncc([N+](=O)[O-])s1	none
CN(C)C(=S)SSC(=S)N(C)C	GRIN3A LBD mod 19
O=c1[nH]c(=S)n(-c2ccccc2F)c(O)c1C=NCc1ccco1	GRIN3A LBD mod 14
O=c1[nH]c(=O)n(Cc2ccccc2)c(O)c1/C=C1\C=Nc2ccccc21	GRIN3A LBD mod 10
Cc1ccccc1N1C(=O)NC(=O)/C(=C/c2ccc(N3CCOCC3)o2)C1=O	none
CCN1CCOC(c2ccccc2)C1 (stereo not drawn)	none
O=C(Nc1ccc(C(F)(F)F)cc1)c1cccn(Cc2ccc3c(c2)OC(F)(F)O3)c1=O	GRIN3A LBD mod 25
Oc1cc(O)cc(/C=C/c2ccc(O)cc2O)c1	GRIN3A LBD mod 11
CCc1ccccc1N1C(=O)/C(=C/c2ccc(N3CCN(C)CC3)o2)C(=O)NC1=S	SENP1 inh 43
COC(=O)[C@@H]1[C@@H](C(=O)OC)C2(c3ccccc3-c3ccccc32)N(c2ccc(Cl)cc2)N1C#N	EBI2 antag 45
CCN(CC)CCCN=Cc1c(O)n(-c2cccc(C)c2C)c(=O)[nH]c1=O	GRIN3A LBD mod 11
COc1ccc(-c2cc(=NCC(=O)O)c3ccccc3o2)cc1	GRIN3A LBD mod 13
N#C/C(N)=C(/N)C#N	none
CCOc1ccc(NC(=O)c2c(C)nn(Cc3ccccc3)c2Cl)cc1	none
O=[N+]([O-])c1ccc(N2CCCCCC2)c2ncccc12	GRIN3A LBD mod 21
CC(C)Oc1cccc(NC(=O)c2cccn(Cc3ccc4c(c3)OC(F)(F)O4)c2=O)c1	none
c1ccc(C2OCCN3CCCCC23)cc1 (stereo not drawn)	GRIN3A LBD mod 11
c1ccc2c(c1)[nH]c1cnccc12	GRIN3A LBD mod 14
C=CC[C@@H](CC/C=C/C=C/CC/C=C\[C@@H]1CSC([C@@H]2C[C@@H]2C)=N1)OC	none
CCN1CCN(Cc2ccc(C)cc2C)CC1	none
Cc1cccc(C)c1NC(=O)c1cccn(Cc2ccc3c(c2)OC(F)(F)O3)c1=O	none
O=C(CN1C2CCC1CC(O)(c1cccnc1)C2)Nc1ccc2c(c1)OCO2 (stereo not drawn)	none
